This is one part of a sample in which hits are shown more often than they occur.
CHOP inhibitor: inhibitors of CHOP promoter induction, primary screen, cell-based, unfolded protein response, luciferase reporter. CHO-K1 CHOP-promoter luciferase, tunicamycin-induced, 15-18 h. inhibition, % at 10 µM. hit rate 3.8% among 220,000;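 active = compounds that reduced the stress-induced luciferase reporter signal by more than about 70% of percent inhibition, limit read from the data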
TbMetRS inhib: T. brucei MetRS inhibitors, primary screen, biochemical, luminescence; inhibition, % at 11.9 µM; methionyl-tRNA synthetase (Trypanosoma brucei brucei); hit rate 0.4% among 360,000; purified T. brucei MetRS, ATP depletion, Kinase-Glo luminescence; AID 624268, 2012;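 active = inhibition above a per-plate cutoff of the control wells' mean inhibition plus 3 SD, cut at about 5.5% in these data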
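technique = Kinase-Glo luminescence, ATP depletion format | system = purified MetRS (methionyl-tRNA synthetase) enzyme from Trypanosoma brucei | timing = 15 min preincubation, 2 h reaction, all 25 °C | evaluation = percent inhibition versus plate control medians | dosing = single dose, 11.9 µM final nominal, 0.9% final DMSO | also added = substrates ATP, L-methionine and bulk Escherichia coli tRNA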
UPR CHOP act: activators of apoptotic CHOP UPR arm, primary screen, cell-based, CHO-CHOP luciferase reporter, luminescence, uHTS; UPR activation; percent of tunicamycin response over DMSO baseline; activation, % at 10 µM; hit rate 0.34% among 330,000; AID 449763, 2010;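 active = at 10 µM dose, activation of 40% or more, normalized to positive control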
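Test system: CHO CHOP reporter cells. Input: 500 CHO-CHOP cells per well. Medium: F12 with 10% FBS. Technique: luciferase luminescence. Measure: percent activation relative to tunicamycin control. Dosing: 10 µM compound, 0.5% DMSO. Timing: 16-18 h cell attachment, then 6 h compound exposure, 37 °C.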
V-ATPase pHluor: regulators of yeast V-ATPase proton pumping, primary screen, pHLuorin cytosolic pH fluorescence. S. cerevisiae. response, % at 10 µM. hit rate 0.37% among 350,000; in the data active = response mostly above about 7.3%, no sharp cut-off; inactive = mostly below about 5.4%; also: actives read high
XBP1 UPR activ: activators of adaptive XBP1 UPR arm, primary screen, cell-based, CHO-XBP1 luciferase reporter, luminescence, uHTS; IRE1-XBP1 UPR activation; percent of tunicamycin response, DMSO as zero; activation, % at 20 µM; hit rate 0.33% among 330,000;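 active = versus positive control, 20 µM dose yields 30% or more activation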
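Material: CHO-XBP1 cells stably carrying IRE1-XBP1-driven luciferase reporter / Amount: 1000 cells per well / Compound: 20 µM, 1% DMSO / Times: 6 h treatment, 37 °C / Detection: luciferase luminescence / Measure: % activation of reporter signal versus tunicamycin and DMSO controls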
CHOP confirm: retest of CHOP induction inhibitors, confirmation, cell-based; inhibition, % at 10 µM; CHO-CHOP promoter luciferase reporter, tunicamycin-induced, luminescence; shares compounds with CHOP inhibitor; AID 504437, 2011; hit rate 45% among 2,100;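 active = mean of three repeat readings of reporter signal inhibition above a set limit, cut at about 70% in these data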
Of the large screens only hits and unclear results are named; the others gave an inactive call (follow-up assays come after a bar, where shown).

CCc1ccc(-n2c(=S)sc3c(=O)[nH]c(SCC(=O)NC4CCCCC4)nc32)cc1	none (no result: CHOP inhibitor, UPR CHOP act, XBP1 UPR activ)
Cc1cccc(OCCCn2ccnc2)c1	none
Cc1cc(S(=O)(=O)Nc2ccc(C(=O)NCc3ccncc3)cc2)ccc1F	none (no result: CHOP inhibitor)
COC(=O)c1ccc(CS(=O)(=O)c2ccc(F)cc2)o1	none (no result: CHOP inhibitor)
CCOC(=O)c1sc(NC(=O)CSc2nnnn2-c2ccc(C)cc2C)nc1C	CHOP inhibitor 100.2 | CHOP confirm inactive
CCN(CC)S(=O)(=O)c1ccc(NC(=O)Nc2cccc(C(F)(F)F)c2)cc1	none
Cc1nc(SCC(=O)Nc2ccc3[nH]c(=O)[nH]c3c2)nc(C)c1C	none (no result: CHOP inhibitor)
CCOC(=O)/C=c1\s/c(=C\c2sccc2C)c(=O)n1CC(=O)NCc1ccc(C)cc1	CHOP inhibitor 99.4, UPR CHOP act 53.9, XBP1 UPR activ 63.9 (no result: TbMetRS inhib, V-ATPase pHluor) | CHOP confirm inactive
COc1cccc(-c2nc3ccccc3s2)c1O	none
CCOc1ccc2nc(NC(=O)CSc3nc4c(c(=O)n(C)c(=O)n4C)n3C(C)C)sc2c1	CHOP inhibitor 105 | CHOP confirm 84
CC(C)C[C@H](NC(=O)Nc1ccc(Oc2ccccc2)cc1)C(=O)O	none
Cc1ccc(NN2C(=O)C=C(c3ccc(Cl)cc3)C2=O)cc1	CHOP inhibitor 108 | CHOP confirm 140
CCOc1ccc2nc(NC(=O)CSc3nnnn3C3CCCCC3)sc2c1	CHOP inhibitor 107 | CHOP confirm 110
CN(C(=O)CSC1=NC2C(N=N1)c1cc(Br)ccc1N2C)C1CCCCC1 (stereo not drawn)	none
Cc1ccc(S(=O)(=O)N2CCC[C@H]2C(=O)NC2CCCCC2)cc1	none (no result: CHOP inhibitor, UPR CHOP act, XBP1 UPR activ)
O=C1C=C(c2ccccc2)C(=O)N1Nc1ccccc1	CHOP inhibitor 107 | CHOP confirm inactive
CC1CCCN(c2ccc(C(=O)NCc3ccccc3)cn2)C1 (stereo not drawn)	none
Cc1cc(Oc2cc(N)cc([N+](=O)[O-])c2)ccc1Cl	CHOP inhibitor 102 | CHOP confirm inactive
C=C(C)COc1ccc(-c2n[nH]c(C)c2Oc2ccccc2OC)c(O)c1	CHOP inhibitor 107 | CHOP confirm 115
CNc1nc(Sc2ccccc2)cc(C(F)(F)F)n1	none
COc1ccc(NC(=O)Nc2nnc(-c3ccccc3SCc3ccccc3)s2)cc1	CHOP inhibitor 98 | CHOP confirm inactive
Cc1ccc(Nc2nc(N)c([N+](=O)[O-])c(N3CCC(C)CC3)n2)cc1C	CHOP inhibitor 101 | CHOP confirm 102
Brc1ccc(-n2cc(-c3ccccc3)c3c(NN4CCOCC4)ncnc32)cc1	none
COc1cc(/C=C/C(=O)OC2CC3CCC2(C)C3(C)C)ccc1O (stereo not drawn)	CHOP inhibitor 100 | CHOP confirm 102
C[C@@H]1CN([C@@H](C)CO)C(=O)CCCn2nncc2CO[C@H]1CN(C)Cc1cccc2c1OCCCO2	none (no result: CHOP inhibitor, UPR CHOP act, XBP1 UPR activ)
COc1oc(-c2ccc(Cl)cc2)nc1C(F)(F)F	CHOP inhibitor 103 | CHOP confirm 71
O=S(=O)(/N=S1/CC=CCN1S(=O)(=O)c1ccccc1)c1ccccc1 (stereo not drawn)	CHOP inhibitor 104 | CHOP confirm inactive
C[C@@H]1O[C@H](CCc2cccc(Cl)c2)CC2=C1C(=O)OC(C)(C)O2	none (no result: CHOP inhibitor, UPR CHOP act, V-ATPase pHluor, XBP1 UPR activ)
COc1ccc(/C=C(/C(=O)c2cccs2)N2C=CC=CC2=C(C#N)C#N)cc1	CHOP inhibitor 105 (no result: UPR CHOP act, XBP1 UPR activ) | CHOP confirm 109
CC(C)(NO)/C(=N/O)c1ccc(Br)cc1	CHOP inhibitor 108 | CHOP confirm inactive
CC(=O)Oc1cccc(/C=c2\sc3nc(-c4ccco4)nn3c2=O)c1	CHOP inhibitor 107 | CHOP confirm inactive

Source: PubChem BioAssay (several laboratories)
